Laboratory results taken from ChEMBL document CHEMBL5058577, “EUbOPEN Chemogenomics Library 2 (Multiplex)” (2022).

Test system: Fibroblast
Experiment: Multiplex assay against human fibroblast
Assay type: toxicity, cell-based
Summary of the method: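 Imaging took place on a CQ1 microscope at 37°C and 5% CO2 once compound had been added to live cells stained at seeding with Hoechst33342, BioTracker Green Microtubule Cytoskeleton Dye, MitoTracker Red and Annexin V Alexa Fluor 680. CellPathfinder machine-learning gating classed cells as Hoechst high-intensity objects or normal cells, classed normal cells as having healthy, pyknosed or fragmented nuclei, and classed pyknosed cells as mitotic or apoptotic. Tubulin, mitochondrial-mass and membrane-permeability phenotypes are per cents of the healthy-nucleus cells.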

[1] = 12 h, 1 µM, compound concentration 1 uM, replicate 1
[2] = 12 h, 1 µM, compound concentration 1 uM, replicate 2
[3] = 12 h, 10 µM, compound concentration 10 uM, replicate 1
[4] = 12 h, 10 µM, compound concentration 10 uM, replicate 2
[5] = 24 h, 1 µM, compound concentration 1 uM, replicate 1
[6] = 24 h, 1 µM, compound concentration 1 uM, replicate 2
[7] = 24 h, 10 µM, compound concentration 10 uM, replicate 1
[8] = 24 h, 10 µM, compound concentration 10 uM, replicate 2
[9] = 48 h, 1 µM, compound concentration 1 uM, replicate 1
[10] = 48 h, 1 µM, compound concentration 1 uM, replicate 2
[11] = 48 h, 10 µM, compound concentration 10 uM, replicate 1
[12] = 48 h, 10 µM, compound concentration 10 uM, replicate 2

SMILES: O=C(NCCO)c1cccc(-c2cc(Nc3ccc(OC(F)(F)F)cc3)ncn2)c1
- Population Apoptotic (%) [1]: 46%
- Population Fragmented Nuclei (%) [1]: 16%
- Population Healthy Nuclei (%) [1]: 60%
- Population Hoechst High Intensity Objects (%) [1]: 3%
- Population Membrane Permeable-Phenotype (%) [1]: 1%
- Population Mitochondria Different-Phenotype (%) [1]: 6%
- Population Mitotic Cells (%) [1]: 53%
- Population Normal (%) [1]: 96%
- Population Pyknosed Nuclei (%) [1]: 24%
- Population Tubulin-Different-Phenotype (%) [1]: 33%
- Total Cell Count [1]: 130
- Population Apoptotic (%) [2]: 38%
- Population Fragmented Nuclei (%) [2]: 29%
- Population Healthy Nuclei (%) [2]: 46%
- Population Hoechst High Intensity Objects (%) [2]: 4%
- Population Membrane Permeable-Phenotype (%) [2]: 10%
- Population Mitochondria Different-Phenotype (%) [2]: 8%
- Population Mitotic Cells (%) [2]: 61%
- Population Normal (%) [2]: 95%
- Population Pyknosed Nuclei (%) [2]: 23%
- Population Tubulin-Different-Phenotype (%) [2]: 46%
- Total Cell Count [2]: 149
- Population Apoptotic (%) [3]: 37%
- Population Fragmented Nuclei (%) [3]: 17%
- Population Healthy Nuclei (%) [3]: 59%
- Population Hoechst High Intensity Objects (%) [3]: 5%
- Population Membrane Permeable-Phenotype (%) [3]: 0%
- Population Mitochondria Different-Phenotype (%) [3]: 13%
- Population Mitotic Cells (%) [3]: 62%
- Population Normal (%) [3]: 94%
- Population Pyknosed Nuclei (%) [3]: 22%
- Population Tubulin-Different-Phenotype (%) [3]: 54%
- Total Cell Count [3]: 185
- Population Apoptotic (%) [4]: 40%
- Population Fragmented Nuclei (%) [4]: 22%
- Population Healthy Nuclei (%) [4]: 36%
- Population Hoechst High Intensity Objects (%) [4]: 10%
- Population Membrane Permeable-Phenotype (%) [4]: 11%
- Population Mitochondria Different-Phenotype (%) [4]: 11%
- Population Mitotic Cells (%) [4]: 59%
- Population Normal (%) [4]: 89%
- Population Pyknosed Nuclei (%) [4]: 40%
- Population Tubulin-Different-Phenotype (%) [4]: 79%
- Total Cell Count [4]: 192
- Population Apoptotic (%) [5]: 56%
- Population Fragmented Nuclei (%) [5]: 16%
- Population Healthy Nuclei (%) [5]: 60%
- Population Hoechst High Intensity Objects (%) [5]: 1%
- Population Membrane Permeable-Phenotype (%) [5]: 2%
- Population Mitochondria Different-Phenotype (%) [5]: 4%
- Population Mitotic Cells (%) [5]: 43%
- Population Normal (%) [5]: 98%
- Population Pyknosed Nuclei (%) [5]: 22%
- Population Tubulin-Different-Phenotype (%) [5]: 33%
- Total Cell Count [5]: 135
- Population Apoptotic (%) [6]: 52%
- Population Fragmented Nuclei (%) [6]: 24%
- Population Healthy Nuclei (%) [6]: 50%
- Population Hoechst High Intensity Objects (%) [6]: 2%
- Population Membrane Permeable-Phenotype (%) [6]: 5%
- Population Mitochondria Different-Phenotype (%) [6]: 5%
- Population Mitotic Cells (%) [6]: 47%
- Population Normal (%) [6]: 97%
- Population Pyknosed Nuclei (%) [6]: 25%
- Population Tubulin-Different-Phenotype (%) [6]: 42%
- Total Cell Count [6]: 139
- Population Apoptotic (%) [7]: 50%
- Population Fragmented Nuclei (%) [7]: 14%
- Population Healthy Nuclei (%) [7]: 61%
- Population Hoechst High Intensity Objects (%) [7]: 11%
- Population Membrane Permeable-Phenotype (%) [7]: 1%
- Population Mitochondria Different-Phenotype (%) [7]: 21%
- Population Mitotic Cells (%) [7]: 50%
- Population Normal (%) [7]: 88%
- Population Pyknosed Nuclei (%) [7]: 24%
- Population Tubulin-Different-Phenotype (%) [7]: 53%
- Total Cell Count [7]: 175
- Population Apoptotic (%) [8]: 41%
- Population Fragmented Nuclei (%) [8]: 30%
- Population Healthy Nuclei (%) [8]: 36%
- Population Hoechst High Intensity Objects (%) [8]: 7%
- Population Membrane Permeable-Phenotype (%) [8]: 10%
- Population Mitochondria Different-Phenotype (%) [8]: 25%
- Population Mitotic Cells (%) [8]: 58%
- Population Normal (%) [8]: 92%
- Population Pyknosed Nuclei (%) [8]: 32%
- Population Tubulin-Different-Phenotype (%) [8]: 84%
- Total Cell Count [8]: 187
- Population Apoptotic (%) [9]: 82%
- Population Fragmented Nuclei (%) [9]: 21%
- Population Healthy Nuclei (%) [9]: 65%
- Population Hoechst High Intensity Objects (%) [9]: 1%
- Population Membrane Permeable-Phenotype (%) [9]: 3%
- Population Mitochondria Different-Phenotype (%) [9]: 1%
- Population Mitotic Cells (%) [9]: 17%
- Population Normal (%) [9]: 98%
- Population Pyknosed Nuclei (%) [9]: 13%
- Population Tubulin-Different-Phenotype (%) [9]: 28%
- Total Cell Count [9]: 130
- Population Apoptotic (%) [10]: 45%
- Population Fragmented Nuclei (%) [10]: 31%
- Population Healthy Nuclei (%) [10]: 53%
- Population Membrane Permeable-Phenotype (%) [10]: 6%
- Population Mitochondria Different-Phenotype (%) [10]: 4%
- Population Mitotic Cells (%) [10]: 54%
- Population Pyknosed Nuclei (%) [10]: 14%
- Population Tubulin-Different-Phenotype (%) [10]: 38%
- Total Cell Count [10]: 156
- Population Apoptotic (%) [11]: 70%
- Population Fragmented Nuclei (%) [11]: 35%
- Population Healthy Nuclei (%) [11]: 51%
- Population Hoechst High Intensity Objects (%) [11]: 13%
- Population Membrane Permeable-Phenotype (%) [11]: 0%
- Population Mitochondria Different-Phenotype (%) [11]: 26%
- Population Mitotic Cells (%) [11]: 30%
- Population Normal (%) [11]: 86%
- Population Pyknosed Nuclei (%) [11]: 13%
- Population Tubulin-Different-Phenotype (%) [11]: 64%
- Total Cell Count [11]: 170
- Population Apoptotic (%) [12]: 76%
- Population Fragmented Nuclei (%) [12]: 40%
- Population Healthy Nuclei (%) [12]: 47%
- Population Hoechst High Intensity Objects (%) [12]: 6%
- Population Membrane Permeable-Phenotype (%) [12]: 13%
- Population Mitochondria Different-Phenotype (%) [12]: 19%
- Population Mitotic Cells (%) [12]: 23%
- Population Normal (%) [12]: 93%
- Population Pyknosed Nuclei (%) [12]: 11%
- Population Tubulin-Different-Phenotype (%) [12]: 86%
- Total Cell Count [12]: 198
